{"source": "ChEMBL document CHEMBL4613245", "about": "“Arenicolins: C-Glycosylated Depsides from Penicillium arenicola” (J Nat Prod, 2020)", "key": {"Staphylococcus aureus": {"tested_on": "Staphylococcus aureus", "experiment": "Antibacterial activity against Staphylococcus aureus ATCC 43300 at 100 ug/ml incubated for 24 to 48 hrs", "assay_type": "functional, organism-based", "how_it_was_run": "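Agar well diffusion: sample dissolved in DMSO at 0.1 mg/mL, 10 μL applied to a 4 mm well cut in YM agar seeded with an overnight S. aureus ATCC 43300 culture; plates held at 37 °C and read for inhibition zones after 24–48 h.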"}, "Cryptococcus neoformans": {"tested_on": "Cryptococcus neoformans", "experiment": "Antifungal activity against Cryptococcus neoformans H99 at 100 ug/ml measured at 48 hrs by agar well diffusion method", "conditions": "var grubii H99"}, "Candida albicans": {"tested_on": "Candida albicans", "experiment": "Antifungal activity against Candida albicans ATCC 10231 at 100 ug/ml measured at 24 hrs by agar well diffusion method"}, "BT-474 [1]": {"tested_on": "BT-474", "experiment": "Cytotoxicity against human BT474 cells up to 30 uM after 48 hrs by CellTiter-Glo assay", "assay_type": "functional, cell-based", "how_it_was_run": "(§1)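 Cells plated at 2000/well and preincubated 2 h, then exposed for 48 h to serial dilutions from 0.3 to 30.0 μM. Controls were 5-FU (positive) and fresh medium (negative). Each concentration ran in triplicate, and viability was read by CellTiter-Glo luminescence per the kit protocol.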"}, "IMR-32 [2]": {"tested_on": "IMR-32", "experiment": "Cytotoxicity against human IMR32 cells up to 30 uM after 48 hrs by CellTiter-Glo assay", "assay_type": "functional, cell-based", "how_it_was_run": "as §1"}, "HCT-116 [3]": {"tested_on": "HCT-116", "experiment": "Cytotoxicity against human HCT116 cells up to 30 uM after 48 hrs by CellTiter-Glo assay", "assay_type": "functional, cell-based", "how_it_was_run": "as §1"}, "IMR-32 [4]": {"tested_on": "IMR-32", "experiment": "Cytotoxicity against human IMR32 cells after 48 hrs by CellTiter-Glo assay", "assay_type": "functional, cell-based", "conditions": "for pIC50: IMR-32, 48 h", "how_it_was_run": "as §1"}, "HCT-116 [5]": {"tested_on": "HCT-116", "experiment": "Cytotoxicity against human HCT116 cells after 48 hrs by CellTiter-Glo assay", "assay_type": "functional, cell-based", "conditions": "for pIC50: HCT-116, 48 h", "how_it_was_run": "as §1"}, "BT-474 [6]": {"tested_on": "BT-474", "experiment": "Cytotoxicity against human BT474 cells after 48 hrs by CellTiter-Glo assay", "assay_type": "functional, cell-based", "how_it_was_run": "as §1"}}, "note": "pIC50: −log10 of the molar value. The source made the active and inactive calls. The rule behind the calls is not given here.", "data": [{"molecule": "CCCCCCCc1cc(OC(=O)c2c(CCCCCCC)cc(O)c([C@@H]3O[C@H](CO)[C@@H](O)[C@H](O)[C@H]3O)c2O)cc(O)c1C(=O)O", "values": [{"measurement": "Activity", "setting": "Staphylococcus aureus", "value": "inactive"}, {"measurement": "Activity", "setting": "Cryptococcus neoformans", "value": "inactive"}, {"measurement": "Activity", "setting": "Candida albicans", "value": "inactive"}, {"measurement": "Activity", "setting": "BT-474 [1]", "value": "inactive"}, {"measurement": "Activity", "setting": "IMR-32 [2]", "value": "inactive"}, {"measurement": "Activity", "setting": "HCT-116 [3]", "value": "inactive"}]}, {"molecule": "CCCCCCCc1cc(OC(=O)c2c(CCCCCCC)cc(O)c([C@@H]3O[C@H](CO)[C@@H](O)[C@H](O)[C@H]3O)c2O)cc(O)c1C(=O)O[C@@H]1C(=O)C(CO)=C[C@@H](O)[C@H]1O", "values": [{"measurement": "Activity", "setting": "Staphylococcus aureus", "value": "inactive"}, {"measurement": "Activity", "setting": "Cryptococcus neoformans", "value": "inactive"}, {"measurement": "Activity", "setting": "IMR-32 [4]", "value": "Dose-dependent effect"}, {"measurement": "pIC50", "setting": "IMR-32 [4]", "value": 5.22}, {"measurement": "Activity", "setting": "Candida albicans", "value": "inactive"}, {"measurement": "Activity", "setting": "HCT-116 [5]", "value": "Dose-dependent effect"}, {"measurement": "pIC50", "setting": "HCT-116 [5]", "value": 5.14}, {"measurement": "Activity", "setting": "BT-474 [6]", "value": "Dose-dependent effect"}, {"measurement": "pIC50", "setting": "BT-474 [6]; BT-474, 48 h", "value": 5.01}]}, {"molecule": "O=c1[nH]cc(F)c(=O)[nH]1", "note": "[FLUOROURACIL]", "values": [{"measurement": "pIC50", "setting": "IMR-32 [4]", "value": 5.24}, {"measurement": "pIC50", "setting": "HCT-116 [5]", "value": 5.19}]}]}
